ChEMBL document CHEMBL5303300, “EUbOPEN Chemogenomics Library - Multiplex” (2023)
Several values for one entry are separate records, joined by “and”; a condition that tells them apart may be missing. Equal entries are not always repeated.

Test system: Fibroblast
Assay: Multiplex assay against human fibroblast
Format: toxicity, cell-based
Conditions: number of replicates 2
Method in brief: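 Live cells were stained at seeding with Hoechst33342, BioTracker Green Microtubule Cytoskeleton Dye, MitoTracker Red and Annexin V Alexa Fluor 680, then imaged on a CQ1 microscope at 37°C and 5% CO2 after compound addition. CellPathfinder machine-learning gating split cells into Hoechst high-intensity objects or normal cells. Normal cells were split into healthy, pyknosed or fragmented nuclei, and pyknosed cells into mitotic or apoptotic. Tubulin, mitochondrial-mass and membrane-permeability phenotypes are per cents of healthy-nucleus cells.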

[1] = 12 h, 1 µM, compound concentration 1 uM
[2] = 12 h, 10 µM, compound concentration 10 uM
[3] = 24 h, 1 µM, compound concentration 1 uM
[4] = 24 h, 10 µM, compound concentration 10 uM
[5] = 48 h, 1 µM, compound concentration 1 uM
[6] = 48 h, 10 µM, compound concentration 10 uM

CCN1CCN(Cc2ccc(C(=O)Nc3ccc(C)c(Oc4ccc5c(c4)CC(=O)N5)c3)cc2C(F)(F)F)CC1.Cl.Cl
Population Apoptotic (%) [1]: 32% and 37% | Population Fragmented Nuclei (%) [1]: 14% and 13% | Population Healthy Nuclei (%) [1]: 59% and 62% | Population Hoechst High Intensity Objects (%) [1]: 0% | Population Membrane Permeable-Phenotype (%) [1]: 2% and 6% | Population Mitochondria Different-Phenotype (%) [1]: 2% and 1% | Population Mitotic Cells (%) [1]: 67% and 62% | Population Normal (%) [1]: 100% and 99% | Population Pyknosed Nuclei (%) [1]: 25% and 23% | Population Tubulin-Different-Phenotype (%) [1]: 27% | Total Cell Count [1]: 230 and 264 | Population Apoptotic (%) [2]: 47% and 35% | Population Fragmented Nuclei (%) [2]: 22% and 13% | Population Healthy Nuclei (%) [2]: 58% and 61% | Population Hoechst High Intensity Objects (%) [2]: 0% | Population Membrane Permeable-Phenotype (%) [2]: 8% | Population Mitochondria Different-Phenotype (%) [2]: 11% and 14% | Population Mitotic Cells (%) [2]: 52% and 64% | Population Normal (%) [2]: 99% and 100% | Population Pyknosed Nuclei (%) [2]: 18% and 25% | Population Tubulin-Different-Phenotype (%) [2]: 78% and 73% | Total Cell Count [2]: 298 and 282 | Population Apoptotic (%) [3]: 47% and 46% | Population Fragmented Nuclei (%) [3]: 21% and 16% | Population Healthy Nuclei (%) [3]: 61% and 59% | Population Hoechst High Intensity Objects (%) [3]: 0% | Population Membrane Permeable-Phenotype (%) [3]: 3% and 1% | Population Mitochondria Different-Phenotype (%) [3]: 2% and 4% | Population Mitotic Cells (%) [3]: 52% and 53% | Population Normal (%) [3]: 99% and 100% | Population Pyknosed Nuclei (%) [3]: 17% and 23% | Population Tubulin-Different-Phenotype (%) [3]: 28% and 20% | Total Cell Count [3]: 278 and 269 | Population Apoptotic (%) [4]: 59% and 68% | Population Fragmented Nuclei (%) [4]: 15% and 7% | Population Healthy Nuclei (%) [4]: 57% and 51% | Population Hoechst High Intensity Objects (%) [4]: 0% and 1% | Population Membrane Permeable-Phenotype (%) [4]: 8% and 5% | Population Mitochondria Different-Phenotype (%) [4]: 27% and 45% | Population Mitotic Cells (%) [4]: 40% and 31% | Population Normal (%) [4]: 99% and 98% | Population Pyknosed Nuclei (%) [4]: 26% and 40% | Population Tubulin-Different-Phenotype (%) [4]: 89% and 78% | Total Cell Count [4]: 258 and 216 | Population Apoptotic (%) [5]: 88% and 73% | Population Fragmented Nuclei (%) [5]: 23% and 20% | Population Healthy Nuclei (%) [5]: 67% and 61% | Population Hoechst High Intensity Objects (%) [5]: 0% | Population Membrane Permeable-Phenotype (%) [5]: 4% and 6% | Population Mitochondria Different-Phenotype (%) [5]: 4% and 5% | Population Mitotic Cells (%) [5]: 12% and 26% | Population Normal (%) [5]: 100% and 99% | Population Pyknosed Nuclei (%) [5]: 8% and 18% | Population Tubulin-Different-Phenotype (%) [5]: 28% and 27% | Total Cell Count [5]: 282 and 246 | Population Apoptotic (%) [6]: 89% and 92% | Population Fragmented Nuclei (%) [6]: 9% and 18% | Population Healthy Nuclei (%) [6]: 44% and 41% | Population Hoechst High Intensity Objects (%) [6]: 1% and 2% | Population Membrane Permeable-Phenotype (%) [6]: 13% and 12% | Population Mitochondria Different-Phenotype (%) [6]: 48% and 61% | Population Mitotic Cells (%) [6]: 10% and 7% | Population Normal (%) [6]: 98% and 97% | Population Pyknosed Nuclei (%) [6]: 46% and 39% | Population Tubulin-Different-Phenotype (%) [6]: 78% and 93% | Total Cell Count [6]: 190 and 197

CN[C@@H]1CC[C@@H](c2ccc(Cl)c(Cl)c2)c2ccccc21.Cl
Population Apoptotic (%) [1]: 43% and 37% | Population Fragmented Nuclei (%) [1]: 14% and 18% | Population Healthy Nuclei (%) [1]: 55% and 62% | Population Hoechst High Intensity Objects (%) [1]: 0% | Population Membrane Permeable-Phenotype (%) [1]: 12% and 9% | Population Mitochondria Different-Phenotype (%) [1]: 2% and 0% | Population Mitotic Cells (%) [1]: 56% and 62% | Population Normal (%) [1]: 100% and 99% | Population Pyknosed Nuclei (%) [1]: 29% and 19% | Population Tubulin-Different-Phenotype (%) [1]: 37% and 20% | Total Cell Count [1]: 194 | Population Apoptotic (%) [2]: 28% and 53% | Population Fragmented Nuclei (%) [2]: 17% and 15% | Population Healthy Nuclei (%) [2]: 56% and 55% | Population Hoechst High Intensity Objects (%) [2]: 0% | Population Membrane Permeable-Phenotype (%) [2]: 11% and 8% | Population Mitochondria Different-Phenotype (%) [2]: 10% and 14% | Population Mitotic Cells (%) [2]: 71% and 46% | Population Normal (%) [2]: 100% and 99% | Population Pyknosed Nuclei (%) [2]: 26% and 28% | Population Tubulin-Different-Phenotype (%) [2]: 82% and 77% | Population Apoptotic (%) [3]: 43% and 40% | Population Fragmented Nuclei (%) [3]: 16% and 17% | Population Healthy Nuclei (%) [3]: 57% and 65% | Population Hoechst High Intensity Objects (%) [3]: 0% and 1% | Population Membrane Permeable-Phenotype (%) [3]: 8% and 2% | Population Mitochondria Different-Phenotype (%) [3]: 1% and 4% | Population Mitotic Cells (%) [3]: 56% and 60% | Population Normal (%) [3]: 99% and 98% | Population Pyknosed Nuclei (%) [3]: 25% and 16% | Population Tubulin-Different-Phenotype (%) [3]: 39% and 19% | Population Apoptotic (%) [4]: 53% and 65% | Population Fragmented Nuclei (%) [4]: 13% and 15% | Population Healthy Nuclei (%) [4]: 56% and 53% | Population Hoechst High Intensity Objects (%) [4]: 0% | Population Membrane Permeable-Phenotype (%) [4]: 7% and 5% | Population Mitochondria Different-Phenotype (%) [4]: 29% and 49% | Population Mitotic Cells (%) [4]: 46% and 34% | Population Normal (%) [4]: 100% and 99% | Population Pyknosed Nuclei (%) [4]: 30% and 32% | Population Tubulin-Different-Phenotype (%) [4]: 89% and 88% | Total Cell Count [4]: 212 and 201 | Population Apoptotic (%) [5]: 78% and 55% | Population Fragmented Nuclei (%) [5]: 21% and 22% | Population Healthy Nuclei (%) [5]: 60% and 64% | Population Hoechst High Intensity Objects (%) [5]: 0% | Population Membrane Permeable-Phenotype (%) [5]: 2% and 3% | Population Mitochondria Different-Phenotype (%) [5]: 0% | Population Mitotic Cells (%) [5]: 21% and 44% | Population Normal (%) [5]: 99% | Population Pyknosed Nuclei (%) [5]: 17% and 12% | Population Apoptotic (%) [6]: 75% and 88% | Population Fragmented Nuclei (%) [6]: 12% and 14% | Population Healthy Nuclei (%) [6]: 66% and 51% | Population Hoechst High Intensity Objects (%) [6]: 1% and 0% | Population Membrane Permeable-Phenotype (%) [6]: 11% and 1% | Population Mitochondria Different-Phenotype (%) [6]: 40% and 47% | Population Mitotic Cells (%) [6]: 24% and 11% | Population Normal (%) [6]: 98% and 100% | Population Pyknosed Nuclei (%) [6]: 21% and 34% | Population Tubulin-Different-Phenotype (%) [6]: 84% and 69% | Total Cell Count [6]: 196
